# Source: ChEMBL document CHEMBL1132342, “Novel hypotensive agents from Verbesina caracasana. 6. Synthesis and pharmacology of caracasandiamide” (1999)
# Columns and labels:
# Rattus norvegicus [1] = test: Maximum rate of rise of the left ventricular isovolumetric pressure was measured after iv administration of 1600 ug/Kg in the presence of noradrenaline (agonist) in anesthetized rats; format: functional, Heart left ventricle
# In short: (§1)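 Anesthetized male Wistar rats, two groups of 8, received 400 or 1600 µg/kg iv. Before and after this dose, iv agonist challenges were given: noradrenaline 1 µg/kg, adrenaline, acetylcholine 2.50 µg/kg, or isoprenaline. Systolic/diastolic BP, heart rate and dP/dt responses were recorded before (control) and after dosing; significance was set at p < 0.05 versus control.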
# Rattus norvegicus [2] = test: Change in systolic blood pressure after iv administration of 4.12 uM/Kg in anesthetized rats; format: functional, Artery
# In short: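 Doses were 4.12 µM/kg (two agents), guanethidine 25, clonidine 0.108, hexamethonium 12, reserpine 8, papaverine 5 and histamine […]. Peak changes in systolic BP or HR were recorded.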
# Rattus norvegicus [3] = test: Change in systolic blood pressure after iv administration of 1600 ug/Kg in the presence of adrenaline (agonist) in anesthetized rats; format: functional, Artery
# Rattus norvegicus [4] = test: Maximum rate of rise of the left ventricular isovolumetric pressure after iv administration of 1600 ug/Kg compound (treatment with reserpine(5 mg/kg/day for 2 days, ip)in anesthetized rats; format: functional, Heart left ventricle
# In short: (§2)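 Anesthetized rats, n = 6 per group, received iv doses of 200–1600 µg/kg (ratio 2.0) either alone (control) or under pretreatment: continuous iv papaverine infusion 1 mg/kg/min, reserpine 5 mg/kg/day ip for 2 days, or hexamethonium 5 mg/kg iv. Peak changes in BP, heart rate and dP/dt recorded; means ± SE, p < 0.05 versus control.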
# Rattus norvegicus [5] = test: Change in stroke volume after iv administration of 200 ug/Kg in anesthetized rats; format: functional
# In short: (§3)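 Male Wistar rats (299 ± 3 g) were anesthetized with ethylurethane ip, tracheally cannulated and breathing spontaneously, at 37 °C, and stabilized for 60 min. Doses of 50-3200 µg/kg (ratio 2.0) in saline were injected by femoral vein, 50 µL each. Recordings: femoral arterial BP, electromagnetic abdominal-aortic flow, SV from integrated pulsatile flow, polygraphic RF. Peak changes, mean ± SE, n = 12 (n = 7 at 3200).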
# Rattus norvegicus [6] = test: Change in heart rate after iv administration of 1600 ug/Kg in the presence of adrenaline (agonist) in anesthetized rats; format: functional
# In short: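 Urethane-anesthetized male Wistar rats (16 rats, two equal groups) received 400 or 1600 µg/kg compound iv. Cardiovascular responses to iv agonist boluses (noradrenaline 1 µg/kg, acetylcholine 2.50 µg/kg, adrenaline, isoprenaline) were measured before and after compound dosing. Peak responses are given as mean ± SE; p < 0.05 versus control mean.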
# Rattus norvegicus [7] = test: Change in systolic blood pressure after iv administration of 100 ug/Kg in anesthetized rats; format: functional, Artery; in short: as §3
# Rattus norvegicus [8] = test: Change in stroke volume after iv administration of 100 ug/Kg in anesthetized rats; format: functional; in short: as §3
# Rattus norvegicus [9] = test: Maximum rate of rise of the left ventricular isovolumetric pressure was measured after iv administration of 4.12 uM/Kg in anesthetized rats; format: functional, Heart left ventricle
# Rattus norvegicus [10] = test: Change in systolic blood pressure after iv administration of 3200 ug/Kg in anesthetized rats; format: functional, Artery; in short: as §3
# Rattus norvegicus [11] = test: Change in diastolic blood pressure after iv administration of 4.12 uM/Kg in anesthetized rats; format: functional, Artery
# Rattus norvegicus [12] = test: Maximum rate of rise of the left ventricular isovolumetric pressure after iv administration of 800 ug/Kg compound (treatment with hexamethonium (5 mg/Kg, iv)in anesthetized rats; format: functional, Heart left ventricle; in short: as §2
# Rattus norvegicus [13] = test: Change in diastolic blood pressure after iv administration of 1600 ug/Kg compound (treatment with papaverine(1 mg/Kg/min, iv)in anesthetized rats; format: functional, Artery
# In short: (§4)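 In anesthetized male Wistar rats, responses to iv compound (200–1600 µg/kg, ratio 2.0) were measured alone and under three pretreatments: continuous iv papaverine infusion (1 mg/kg/min), ip reserpine (5 mg/kg/day for 2 days), or iv hexamethonium (5 mg/kg). Peak changes are given as mean ± SE, n = 6 per group; p < 0.05 versus control.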
# Rattus norvegicus [14] = test: Change in systolic blood pressure after iv administration of 800 ug/Kg compound (treatment with reserpine(5 mg/kg/day for 2 days, ip)in anesthetized rats; format: functional, Artery; in short: as §2
# Rattus norvegicus [15] = test: Maximum rate of rise of the left ventricular isovolumetric pressure was measured after iv administration of 1600 ug/Kg compound (treatment with papaverine(1 mg/Kg/min, iv)in anesthetized rats; format: functional, Heart left ventricle; in short: as §2
# Rattus norvegicus [16] = test: Change in heart rate after iv administration of 1600 ug/kg compound (treatment with papaverine(1 mg/kg/min, iv))in anesthetized rats; format: functional; in short: as §4
# Rattus norvegicus [17] = test: Change in stroke volume after iv administration of 1600 ug/Kg in anesthetized rats; format: functional; in short: as §3
# Rattus norvegicus [18] = test: Maximum rate of rise of the left ventricular isovolumetric pressure was measured after iv administration of 1600 ug/Kg in the presence of adrenaline (agonist) in anesthetized rats; format: functional, Heart left ventricle; in short: as §1
# Rattus norvegicus [19] = test: Change in mean aortic flow after iv administration of 100 ug/Kg in anesthetized rats; format: functional; in short: as §3
# Rattus norvegicus [20] = test: Change in heart rate after iv administration of 800 ug/kg compound (treatment with papaverine(1 mg/kg/min, iv))in anesthetized rats; format: functional
# In short: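 Urethane-anesthetized male Wistar rats, 6 per group, received iv doses of 200-1600 µg/kg (ratio 2.0) given alone or under a pretreatment. Pretreatments were continuous iv papaverine infusion (1 mg/kg/min), reserpine 5 mg/kg/day ip for 2 days, or hexamethonium 5 mg/kg iv. Peak changes in femoral arterial BP and HR were recorded; values are mean ± SE.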
# Rattus norvegicus [21] = test: Change in mean aortic flow after iv administration of 400 ug/Kg in anesthetized rats; format: functional; in short: as §3
# Rattus norvegicus [22] = test: Change in heart rate after iv administration of 100 ug/Kg in anesthetized rats; format: functional
# In short: (§5)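 Adult male Wistar rats under ip ethylurethane (10% w/v in saline, 1 mL/kg) with tracheal cannula and spontaneous breathing, kept at 37 °C. Arterial BP was recorded by femoral artery catheter; compound in saline (50 µL) was given via femoral vein at 50–3200 µg/kg, ratio 2.0. Peak change is given as mean ± SE, n = 12 (n = 7 at 3200 µg/kg).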
# Rattus norvegicus [23] = test: Change in stroke volume after iv administration of 50 ug/Kgg in anesthetized rats; format: functional; in short: as §3
# Rattus norvegicus [24] = test: Maximum rate of rise of the left ventricular isovolumetric pressure was measured after iv administration of 400 ug/Kg in the presence of noradrenaline (agonist) in anesthetized rats; format: functional, Heart left ventricle; in short: as §1
# Rattus norvegicus [25] = test: Change in systolic blood pressure after iv administration of 1600 ug/Kg in the presence of acetylcholine (agonist) in anesthetized rats; format: functional, Artery
# Rattus norvegicus [26] = test: Change in diastolic blood pressure after iv administration of 200 ug/Kg in anesthetized rats; format: functional, Artery; in short: as §5
compound,measurement,setting,value
COc1ccc(C2C(c3ccc(OC)c(OC)c3)[C@H](C(=O)NCCCC/N=C(\N)NCC=C(C)C)[C@@H]2C(=O)NCCCC/N=C(\N)NCC=C(C)C)cc1OC (some centres undefined) [CARACASANDIAMIDE],dP/dt,Rattus norvegicus [1],2225 mmHg s-1
same,BP,Rattus norvegicus [2],-43 mmHg
same,BP,Rattus norvegicus [3],14 mmHg
same,dP/dt,Rattus norvegicus [4],1238 mmHg s-1
same,Change in stroke volume,Rattus norvegicus [5],11%
same,Stroke volume,Rattus norvegicus [5],23 µL
same,Heart rate,Rattus norvegicus [6],7 beats min-1
same,BP,Rattus norvegicus [7],12 mmHg
same,Change in BP,Rattus norvegicus [7],12%
same,Change in stroke volume,Rattus norvegicus [8],10%
same,Stroke volume,Rattus norvegicus [8],20 µL
same,dP/dt,Rattus norvegicus [9],3991 mmHg s-1
same,BP,Rattus norvegicus [10],-48 mmHg
same,Change in BP,Rattus norvegicus [10],-46%
same,BP,Rattus norvegicus [11],-47 mmHg
same,dP/dt,Rattus norvegicus [12],4965 mmHg s-1
same,BP,Rattus norvegicus [13],-29 mmHg
same,BP,Rattus norvegicus [14],-11 mmHg
same,dP/dt,Rattus norvegicus [15],3321 mmHg s-1
same,Heart rate,Rattus norvegicus [16],-31 beats min-1
same,Change in stroke volume,Rattus norvegicus [17],-48%
same,Stroke volume,Rattus norvegicus [17],-97 µL
same,dP/dt,Rattus norvegicus [18],2739 mmHg s-1
same,Change in mean aortic flow,Rattus norvegicus [19],15%
same,Mean aortic flow,Rattus norvegicus [19],11 mL/min
same,Heart rate,Rattus norvegicus [20],-17 beats min-1
same,Mean aortic flow,Rattus norvegicus [21],-14 mL/min
same,Change in heart rate,Rattus norvegicus [22],-3%
same,Heart rate,Rattus norvegicus [22],-10 beats min-1
same,Stroke volume,Rattus norvegicus [23],73 µL
same,dP/dt,Rattus norvegicus [24],5136 mmHg s-1
same,BP,Rattus norvegicus [25],-38 mmHg
same,BP,Rattus norvegicus [26],-13 mmHg
same,Change in BP,Rattus norvegicus [26],-17%
